{"source": "ChEMBL document CHEMBL4229550", "about": "“An antimycobacterial pleuromutilin analogue effective against dormant bacilli” (Bioorg Med Chem, 2018)", "key": {"Bacillus subtilis": {"tested_on": "Bacillus subtilis", "test": "Bactericidal activity against Bacillus subtilis ATCC 6051 incubated for 24 hrs under aerobic condition by MABA", "type": "functional", "settings": "ATCC 6051, 24 h"}, "Acinetobacter baumannii": {"tested_on": "Acinetobacter baumannii", "test": "Bactericidal activity against Acinetobacter baumannii ATCC 19606 incubated for 24 hrs under aerobic condition by MABA", "type": "functional", "settings": "ATCC 19606 = CIP 70.34 = JCM 6841, 24 h"}, "Enterococcus faecalis [1]": {"tested_on": "Enterococcus faecalis", "test": "Bactericidal activity against Enterococcus faecalis ATCC 349 incubated for 24 hrs under aerobic condition by MABA", "type": "functional", "settings": "ATCC 349, 24 h"}, "[2]": {"test": "Apparent permeability from apical to basolateral side in human Caco2 cells at 10 uM after 2 hrs by LC-MS/MS analysis", "type": "ADME, cell-based", "settings": "caco-2, 2 h"}, "[3]": {"test": "Cmax in Balb/c mouse lung at 30 mg/kg, po", "type": "ADME, organism-based", "design": "dose 30 mg/kg, route oral"}, "Escherichia coli [4]": {"tested_on": "Escherichia coli", "test": "Inhibition of protein translation/transcription in Escherichia coli S30 cell extract using circular DNA with pBESTluc after 60 mins by luciferase reporter gene assay", "type": "functional", "settings": "1 h", "method_in_brief": "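E. coli S30 circular-DNA coupled transcription/translation kit with the pBESTluc template (firefly luciferase under the tac promoter). S30 extract, amino acids and premix are combined with compound in DMSO, and the reaction is started with DNA. Incubation is 60 min at 37 °C, stopped on ice, then luciferase luminescence is read.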"}, "Staphylococcus aureus [5]": {"tested_on": "Staphylococcus aureus", "test": "Bactericidal activity against Staphylococcus aureus ATCC 25923 incubated for 24 hrs under aerobic condition by MABA", "type": "functional", "settings": "ATCC 25923, 24 h"}, "[6]": {"test": "Selectivity index, ratio of IC50 for African green monkey Vero cells to MIC100 for replicating Mycobacterium tuberculosis H37Rv by MABA", "type": "toxicity", "settings": "read-out: Selectivity Index", "method_in_brief": "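Vero cells are cultured in EMEM with 10% FBS and exposed for 72 h to 0.78–200 µg/mL. Medium is switched to phenol-red-free EMEM, MTT is added, and formazan is read at 570 nm to give IC50. The selectivity index is Vero IC50 divided by the MABA MIC.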"}, "Staphylococcus aureus [7]": {"tested_on": "Staphylococcus aureus", "test": "Antibacterial activity against Staphylococcus aureus incubated for 24 hrs under aerobic condition by MABA", "type": "functional", "settings": "read-out: MIC100", "method_in_brief": "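Resazurin was then added from a 0.08% stock for 1 h. MIC100 was the lowest concentration where the dye stayed blue (pink means growth). Absorbance was also read at 570 and 600 nm.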"}, "[8]": {"tested_on": "Mycobacterium tuberculosis", "test": "Bactericidal activity against replicating Mycobacterium tuberculosis H37Rv incubated for 15 days under aerobic condition by MABA", "type": "functional", "settings": "360 h", "method_in_brief": "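Mtb H37Rv grown in 7H9/OADC at 37 °C with shaking to OD600 0.5. The 0.5-OD culture is exposed aerobically to serial dilutions for 15 days at 37 °C. Resazurin (0.02% stock) is then added for 4 h at 37 °C with shaking.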"}, "Streptococcus salivarius": {"tested_on": "Streptococcus salivarius", "test": "Bactericidal activity against Streptococcus salivarius ATCC 6301 incubated for 24 hrs under aerobic condition by MABA", "type": "functional", "settings": "ATCC 6301, 24 h"}, "Mus musculus": {"tested_on": "Mus musculus", "test": "Toxicity in po dosed Balb/c mouse assessed as effect on health measured for 7 days", "type": "organism-based", "settings": "in vivo, 168 h"}, "[9]": {"tested_on": "Mycobacterium tuberculosis", "test": "Bactericidal activity against Mycobacterium tuberculosis H37Rv at 2 times MIC measured every 24 hrs up to 12 days by time kill assay relative to control", "type": "functional", "method_in_brief": "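Mid-log H37Rv (OD 0.5) is diluted to OD 0.25 and exposed at MIC, 2×MIC or 4×MIC. Every 24 h cultures are diluted 10- to 10,000-fold and plated on 7H10/OADC agar. Plates are incubated 15 days at 37 °C before colony counts.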"}, "Enterococcus faecalis [10]": {"tested_on": "Enterococcus faecalis", "test": "Bactericidal activity against Enterococcus faecalis ATCC 19433 incubated for 24 hrs under aerobic condition by MABA", "type": "functional", "settings": "ATCC 19433, 24 h"}, "Klebsiella pneumoniae": {"tested_on": "Klebsiella pneumoniae", "test": "Bactericidal activity against Klebsiella pneumoniae ATCC 12019 incubated for 24 hrs under aerobic condition by MABA", "type": "functional", "settings": "ATCC 12019, 24 h"}, "Staphylococcus aureus [11]": {"tested_on": "Staphylococcus aureus", "test": "Antibacterial activity against Staphylococcus aureus BAA 44 incubated for 24 hrs under aerobic condition by MABA", "type": "functional", "settings": "BAA 44, 24 h, read-out: MIC100", "method_in_brief": "(§1)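 Mid-log cultures at OD 0.5 were exposed to serial dilutions under aerobic conditions at 37 °C for 24 h. Resazurin was then added from a 0.08% stock for 1 h. MIC100 was the lowest concentration where the dye stayed blue (pink means growth). Absorbance was also read at 570 and 600 nm.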"}, "[12]": {"tested_on": "Mycolicibacterium smegmatis", "test": "Antibacterial activity against Mycobacterium smegmatis ATCC 607 incubated for 48 hrs under aerobic condition by MABA", "type": "functional", "settings": "ATCC 607, 48 h, read-out: MIC100", "method_in_brief": "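Mid-log culture at OD 0.5 was incubated with serial dilutions aerobically at 37 °C for 48 h. Resazurin was then added from a 0.08% stock for 1 h. MIC100 was the lowest concentration that stayed blue; absorbance was also read at 570/600 nm.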"}, "[13]": {"test": "Cmax in Balb/c mouse at 30 mg/kg, po", "type": "ADME, organism-based", "design": "dose 30 mg/kg, route oral", "settings": "in vivo", "method_in_brief": "(§2)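 Single oral dose of 30 mg/kg in BALB/c mice (n = 6). Serum PK parameters were t1/2, tmax, Cmax and AUC over 0–24 h and to infinity. Oral bioavailability F was calculated against the 3 mg/kg IV dose.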"}, "Enterococcus faecalis [14]": {"tested_on": "Enterococcus faecalis", "test": "Antibacterial activity against Enterococcus faecalis ATCC 349 incubated for 24 hrs under aerobic condition by MABA", "type": "functional", "settings": "ATCC 349, 24 h, read-out: MIC100", "method_in_brief": "as §1"}, "Enterococcus faecalis [15]": {"tested_on": "Enterococcus faecalis", "test": "Antibacterial activity against Enterococcus faecalis ATCC 19433 incubated for 24 hrs under aerobic condition by MABA", "type": "functional", "settings": "ATCC 19433, 24 h, read-out: MIC100", "method_in_brief": "as §1"}, "[16]": {"test": "Half life in Sprague-Dawley rat liver microsomes at 500 ng/ml preincubated for 5 mins followed by NADPH addition by C-MS/MS analysis", "type": "ADME, microsome"}, "[17]": {"tested_on": "Mycobacterium tuberculosis", "test": "Antibacterial activity against Mycobacterium tuberculosis Erdman infected in Balb/c mouse assessed as reduction in bacterial load in lungs at 100 mg/kg, po for 3 weeks starting from 10 days post infection measured on day 21 post infection", "type": "functional, Erdman = ATCC 35801", "method_in_brief": "(§3)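 Female BALB/c mice, 7–8 weeks old, are aerosol-infected with Mtb Erdman. From day 10 they receive oral gavage in water for three weeks, in groups of 5. Lungs and spleens are harvested at day 21 post-infection and plated for CFU. Efficacy is the log10 reduction in lung burden versus untreated (vehicle) controls.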"}, "Escherichia coli [18]": {"tested_on": "Escherichia coli", "test": "Inhibition of protein translation/transcription in Escherichia coli S30 cell extract at 0.1 ug/ml using circular DNA with pBESTluc after 60 mins by luciferase reporter gene assay", "type": "functional", "method_in_brief": "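Coupled transcription/translation used E. coli S30 extract, amino acid mix and premix, with the pBESTluc template carrying firefly luciferase under the tac promoter. Compounds were added in DMSO and reactions were started with DNA. Incubation was 60 min at 37 °C, stopped on ice, and luciferase was read after adding assay substrate.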"}, "[19]": {"tested_on": "Mycobacterium tuberculosis", "test": "Antibacterial activity against Mycobacterium tuberculosis Erdman infected in Balb/c mouse assessed as reduction in bacterial load in lungs at administered po for 3 weeks starting from 10 days post infection measured on day 21 post infection", "type": "functional, organism-based", "settings": "Erdman = ATCC 35801", "method_in_brief": "as §3"}, "[20]": {"test": "Half life in Balb/c mouse serum at 30 mg/kg, po", "type": "ADME, organism-based", "method_in_brief": "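Single 30 mg/kg oral dose in six BALB/c mice; serum half-life and tmax are derived from the concentration–time profile.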"}, "[21]": {"test": "Cmax in Balb/c mouse serum at 30 mg/kg, po", "type": "ADME, organism-based", "design": "dose 30 mg/kg, route oral", "method_in_brief": "as §2"}}, "note": "Calls of active or inactive are those of the source. No cut-off for these calls is given here."}
{"compound": "CC[C@]1(C)C[C@@H](OC(=O)CSC(C)(C)CNC(=O)[C@H](N)CC(C)C)[C@]2(C)[C@H](C)CC[C@]3(CC[C@@H](O)[C@H]32)[C@@H](C)[C@@H]1O", "values": [{"measurement": "MBC", "setting": "Bacillus subtilis", "value": "> 25", "unit": "µg/mL"}, {"measurement": "MBC", "setting": "Acinetobacter baumannii", "value": 3.13, "unit": "µg/mL"}, {"measurement": "MBC", "setting": "Enterococcus faecalis [1]", "value": "> 25", "unit": "µg/mL"}, {"measurement": "Papp", "setting": "[2]", "value": 3.39, "unit": "×10⁻⁶ cm/s"}, {"measurement": "Cmax", "setting": "[3]", "value": 6070, "unit": "ng/g"}, {"measurement": "IC50", "setting": "Escherichia coli [4]", "value": 0.09, "unit": "µg/mL"}, {"measurement": "MBC", "setting": "Staphylococcus aureus [5]", "value": "> 25", "unit": "µg/mL"}, {"measurement": "selectivity ratio", "setting": "[6]", "value": 30.1}, {"measurement": "MIC", "setting": "Staphylococcus aureus [7]", "value": 0.78, "unit": "µg/mL"}, {"measurement": "MBC", "setting": "[8]", "value": 0.83, "unit": "µg/mL"}, {"measurement": "MBC", "setting": "Streptococcus salivarius", "value": "> 25", "unit": "µg/mL"}, {"measurement": "MTD", "setting": "Mus musculus", "value": "> 200", "unit": "mg/kg"}, {"measurement": "Activity", "setting": "[9]", "value": 100, "unit": "%"}, {"measurement": "MBC", "setting": "Enterococcus faecalis [10]", "value": 12.5, "unit": "µg/mL"}, {"measurement": "MBC", "setting": "Klebsiella pneumoniae", "value": 25, "unit": "µg/mL"}, {"measurement": "MIC", "setting": "Staphylococcus aureus [11]", "value": "> 25", "unit": "µg/mL"}, {"measurement": "MIC", "setting": "[12]", "value": 6.25, "unit": "µg/mL"}, {"measurement": "Cmax", "setting": "[13]", "value": 1340, "unit": "ng/mL"}, {"measurement": "MIC", "setting": "Enterococcus faecalis [14]", "value": "> 25", "unit": "µg/mL"}, {"measurement": "MIC", "setting": "Enterococcus faecalis [15]", "value": 6.25, "unit": "µg/mL"}, {"measurement": "t1/2", "setting": "[16]", "value": "> 1", "unit": "h"}, {"measurement": "log(activity)", "setting": "[17]", "value": 0.2}, {"measurement": "inhibition", "setting": "Escherichia coli [18]", "value": "Active"}, {"measurement": "Activity", "setting": "[19]", "value": "Dose-dependent effect"}, {"measurement": "half-life", "setting": "[20]", "value": 10.5, "unit": "h"}, {"measurement": "Cmax", "setting": "[21]", "value": 2960, "unit": "ng/mL"}]}
